Results taken from ChEMBL document CHEMBL4765233, “From Lead to Drug Candidate: Optimization of 3-(Phenylethynyl)-1H-pyrazolo[3,4-d]pyrimidin-4-amine Derivatives as Agents for the Treatment of Triple Negative Breast Cancer” (J Med Chem, 2016).
Calls of active or inactive are those of the source. The calls are words filed in the database; no cut-off is given here.

Columns and labels:
[1] = test system: MDA-MB-231; test: Induction of apoptosis in human MDA-MB-231 cells assessed as late apoptotic cells at 0.1 uM incubated for 24 hrs by annexin V-FITC and propidium iodide staining based flow cytometry analysis (reference value: 0.85 %); assay type: functional
[2] = test system: MDA-MB-231; test: Inhibition of tumor mitotic index in SCID mouse xenografted with human MDA-MB-231 cells assessed as reduction in Ki67 expression at 40 mg/kg, po QD for 21 days by immunohistochemical staining analysis; assay type: functional, organism-based; settings: dose 40.0 mg/kg/day, time 21.0 day
Summary of the method: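 SCID mice carried subcutaneous MDA-MB-231 xenografts (5 × 10^6 cells in 100 μL). Oral dosing in water with 25% PEG400 and 5% DMSO began at 150–200 mm3. Tumours were removed at the end of study, formalin-fixed and paraffin-embedded, then immunostained.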

[3] = Acute toxicity in Sprague-Dawley rat assessed as histopathological changes in heart at 100 mg/kg, po administered as single dose measured after 24 hrs by H and E staining based light microscope analysis; assay type: organism-based; settings: in vivo
Summary of the method: (§1)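 Sprague-Dawley rats received a single oral dose of 100 mg/kg in sterile water with 25% (v/v) PEG400 plus 5% DMSO. Organs were examined by histology and immunohistochemistry for pathological changes. Behaviour and side effects were checked daily.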

[4] = Inhibition of human recombinant EPHB2 A848S/K918E mutant (560 to end residues) using poly(Glu,Tyr)4:1 as substrate incubated for 40 mins in presence of [gamma33P-ATP] by radiometric scintillation counting analysis
Summary of the method: (§2)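 Radiometric kinase assay run as an external profiling service, with ATP at the Km of each kinase. IC50 values are means of two independent experiments.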

[5] = test system: MIA PaCa-2; test: Antiproliferative activity against human MIA PaCa-2 cells assessed as reduction in cell viability incubated for 72 hrs by MTT assay; assay type: functional, cell-based; settings: MIA PaCa-2, 72 h
Summary of the method: (§3)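 MTT viability assay. ATCC cell lines were grown in designated medium with 10% FBS at 37 °C, 5% CO2. Cells seeded at 1500−30000 per well and incubated 24 h, then exposed to compound (0−10 μg/mL) for 72 h. MTT added for 2−4 h. Formazan dissolved in DMSO (adherent) or acidified SDS overnight (suspension), absorbance read at 570 nm. Triplicates; IC50 calculated.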

[6] = biological target: Ribosomal protein S6 kinase alpha-1 (Homo sapiens, UniProt Q15418); test: Inhibition of human full length recombinant RSK1 using KKKNRTLSVA as substrate incubated for 40 mins in presence of [gamma33P-ATP] by radiometric scintillation counting analysis; summary of the method: as §2
Sequence of Ribosomal protein S6 kinase alpha-1 (Q15418 whole entry): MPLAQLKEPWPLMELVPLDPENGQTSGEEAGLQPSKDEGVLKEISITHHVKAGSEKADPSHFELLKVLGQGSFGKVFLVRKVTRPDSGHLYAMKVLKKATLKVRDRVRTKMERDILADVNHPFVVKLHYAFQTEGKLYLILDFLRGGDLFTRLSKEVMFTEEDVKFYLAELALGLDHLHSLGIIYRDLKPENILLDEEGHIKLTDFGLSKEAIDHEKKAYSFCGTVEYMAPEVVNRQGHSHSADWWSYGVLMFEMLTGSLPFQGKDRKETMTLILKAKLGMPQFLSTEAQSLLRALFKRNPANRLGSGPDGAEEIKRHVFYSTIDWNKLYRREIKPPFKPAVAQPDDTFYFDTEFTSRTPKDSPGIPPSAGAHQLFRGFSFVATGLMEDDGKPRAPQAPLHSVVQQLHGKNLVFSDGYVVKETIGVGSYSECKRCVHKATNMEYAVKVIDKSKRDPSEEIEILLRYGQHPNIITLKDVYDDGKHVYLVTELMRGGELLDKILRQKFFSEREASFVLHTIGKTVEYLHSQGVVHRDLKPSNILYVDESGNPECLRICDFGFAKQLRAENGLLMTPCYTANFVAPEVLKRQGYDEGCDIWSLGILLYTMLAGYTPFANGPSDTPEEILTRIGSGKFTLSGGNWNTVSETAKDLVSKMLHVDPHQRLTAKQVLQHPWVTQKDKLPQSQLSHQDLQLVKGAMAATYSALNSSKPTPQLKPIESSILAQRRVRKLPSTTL

[7] = test system: MDA-MB-231; test: Inhibition of MEK phosphorylation in human MDA-MB-231 cells at 0.01 to 0.3 uM incubated for 20 hrs by Western blot analysis; assay type: cell-based; settings: dose 0.01-0.3 µM
Summary of the method: (§4)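 MDA-MB-231 cells treated with a series of concentrations for 20 h at 37 °C. Cells washed with ice-cold saline and lysed in RIPA buffer with protease cocktail. Lysates cleared at 12000 rpm for 10 min at 4 °C and protein quantified by Bradford. Equal protein separated by SDS-PAGE, transferred to PVDF and probed with antibodies.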

[8] = test system: ZR-75-1; test: Antiproliferative activity against human ZR-75-1 cells assessed as reduction in cell viability incubated for 72 hrs by MTT assay; assay type: functional, cell-based; settings: ZR-75-1, 72 h; summary of the method: as §3
[9] = Tmax in Sprague-Dawley rat at 10 mg/kg, po administered via gavage by LC-MS analysis; assay type: ADME, organism-based; settings: in vivo
[10] = test system: PC-9; test: Antiproliferative activity against human PC-9 cells assessed as reduction in cell viability incubated for 72 hrs by MTT assay; assay type: functional, cell-based; settings: PC-9, 72 h; summary of the method: as §3
[11] = test system: NCI-H1437; test: Antiproliferative activity against human NCI-H1437 cells assessed as reduction in cell viability incubated for 72 hrs by MTT assay; assay type: functional, cell-based; settings: NCI-H1437, 72 h; summary of the method: as §3
[12] = Toxicity in SCID mouse xenografted with MDA-MB-231 cells assessed as change in body weight at 40 mg/kg, po qd for 15 days and measured every 3 days; assay type: organism-based; settings: in vivo, 360 h, dose 40 mg/kg/day, time 15 day
[13] = biological target: Fibroblast growth factor receptor 3 (Homo sapiens, UniProt P22607); test: Inhibition of human recombinant FGFR3 (447 to 761 residues) using poly(Glu,Tyr)4:1 as substrate incubated for 40 mins in presence of [gamma33P-ATP] by radiometric scintillation counting analysis; summary of the method: as §2
Sequence of Fibroblast growth factor receptor 3 (P22607 whole entry, the tested form may be a part): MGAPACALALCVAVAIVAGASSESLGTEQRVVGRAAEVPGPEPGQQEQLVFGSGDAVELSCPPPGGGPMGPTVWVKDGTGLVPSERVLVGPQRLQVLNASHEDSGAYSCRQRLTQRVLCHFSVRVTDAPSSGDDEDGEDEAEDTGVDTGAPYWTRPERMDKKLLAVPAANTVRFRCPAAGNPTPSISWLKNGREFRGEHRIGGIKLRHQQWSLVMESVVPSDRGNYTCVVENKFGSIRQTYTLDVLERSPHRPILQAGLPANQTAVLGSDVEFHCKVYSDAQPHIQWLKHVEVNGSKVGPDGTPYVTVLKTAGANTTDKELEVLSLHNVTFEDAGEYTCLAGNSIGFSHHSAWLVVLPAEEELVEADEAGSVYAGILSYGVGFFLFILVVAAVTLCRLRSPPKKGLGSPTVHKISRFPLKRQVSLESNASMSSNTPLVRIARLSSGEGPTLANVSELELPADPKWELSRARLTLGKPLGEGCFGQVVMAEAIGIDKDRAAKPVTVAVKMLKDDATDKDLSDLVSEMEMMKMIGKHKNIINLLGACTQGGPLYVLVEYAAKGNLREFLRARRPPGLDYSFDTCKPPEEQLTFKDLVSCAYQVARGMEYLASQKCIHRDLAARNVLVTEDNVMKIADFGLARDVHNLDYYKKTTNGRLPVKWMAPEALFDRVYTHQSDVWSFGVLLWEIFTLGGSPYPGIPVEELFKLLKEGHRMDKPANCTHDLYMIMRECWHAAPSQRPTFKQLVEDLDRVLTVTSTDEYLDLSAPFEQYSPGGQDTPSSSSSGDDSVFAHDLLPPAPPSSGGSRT

[14] = biological target: Mitogen-activated protein kinase 14 (Homo sapiens, UniProt Q16539); test: Inhibition of human full length recombinant p38alpha using myelin basic protein as substrate incubated for 40 mins in presence of [gamma33P-ATP] by radiometric scintillation counting analysis; summary of the method: as §2
Sequence of Mitogen-activated protein kinase 14 (Q16539 whole entry): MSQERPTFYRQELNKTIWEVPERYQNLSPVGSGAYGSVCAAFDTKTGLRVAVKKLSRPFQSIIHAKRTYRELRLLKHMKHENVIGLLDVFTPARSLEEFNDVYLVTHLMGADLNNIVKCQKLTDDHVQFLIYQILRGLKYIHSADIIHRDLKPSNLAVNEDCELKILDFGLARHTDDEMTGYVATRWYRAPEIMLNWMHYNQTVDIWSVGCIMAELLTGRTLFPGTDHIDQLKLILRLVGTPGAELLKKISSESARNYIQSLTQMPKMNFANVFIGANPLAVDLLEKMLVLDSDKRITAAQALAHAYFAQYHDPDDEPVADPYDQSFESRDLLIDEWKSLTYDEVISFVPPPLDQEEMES

[15] = test system: MDA-MB-231; test: Inhibition of ERK phosphorylation in human MDA-MB-231 cells at 0.01 to 0.3 uM incubated for 20 hrs by Western blot analysis; assay type: cell-based; settings: dose 0.01-0.3 µM; summary of the method: as §4
[16] = Acute toxicity in Sprague-Dawley rat assessed as histopathological changes in spleen at 100 mg/kg, po administered as single dose measured after 24 hrs by H and E staining based light microscope analysis; assay type: organism-based; settings: in vivo; summary of the method: as §1
[17] = test system: MDA-MB-231; test: Increase in cleaved caspase-3 level in human MDA-MB-231 cells incubated for 20 hrs by Western blot analysis; assay type: functional, cell-based; settings: dose 0.01-0.3 µM
Summary of the method: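 MDA-MB-231 cells given a concentration series for 20 h at 37 °C. Cells lysed in RIPA with protease cocktail, cleared at 12000 rpm, 4 °C. Protein quantified by Bradford, equal amounts run on SDS-PAGE, transferred to PVDF and immunoblotted.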

[18] = Metabolic stability in human liver microsomes assessed as parent compound remaining at 1 uM measured after 60 mins in presence of NADPH by HPLC-MS/MS analysis; assay type: ADME, Microsome; settings: read-out: Stabilty
Summary of the method: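 Compound at 1 μM incubated with 0.5 mg/mL liver microsomes and 1 mM NADPH. Samples taken at 0, 10, 15, 30, 45 and 60 min and quenched with acetonitrile. After centrifugation, supernatant analysed by HPLC-MS/MS, with percent parent remaining relative to the 0 min area.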

[19] = test system: MDA-MB-231; test: Induction of apoptosis in human MDA-MB-231 cells assessed as live cells at 0.03 uM incubated for 24 hrs by annexin V-FITC and propidium iodide staining based flow cytometry analysis (reference value: 96.95 %); assay type: functional
[20] = test system: Mus musculus; test: In vivo inhibition of Src in SCID mouse xenografted with human MDA-MB-231 cells assessed as reduction in phosphorylation of Src in tumor tissue at 40 mg/kg, po QD for 21 days by immunohistochemical analysis; assay type: functional, organism-based; settings: dose 40.0 mg/kg/day, time 21.0 day
Summary of the method: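 Tumors taken from xenografted SCID mice dosed orally at 40 mg/kg/q.d. or given control; mice euthanized at set times. Tumors formalin-fixed and paraffin-embedded, stained by immunohistochemistry for phospho-proteins, and imaged by light microscopy.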

[21] = Acute toxicity in Sprague-Dawley rat assessed as histopathological changes in liver at 100 mg/kg, po administered as single dose measured after 24 hrs by H and E staining based light microscope analysis; assay type: organism-based; settings: in vivo; summary of the method: as §1
[22] = AUC (0 to infinity) in Sprague-Dawley rat at 10 mg/kg, po administered via gavage by LC-MS analysis; assay type: ADME, organism-based; design: time infinity, route oral, dose 10 mg/kg; settings: in vivo
[23] = test system: MDA-MB-231; test: Induction of apoptosis in human MDA-MB-231 cells assessed as necrotic cells at 0.03 uM incubated for 24 hrs by annexin V-FITC and propidium iodide staining based flow cytometry analysis (reference value: 0.2 %); assay type: functional

## Cc1ccc(NC(=O)c2ccc(C)c(C(F)(F)F)c2)cc1C#Cc1nn([C@H]2CC[C@H](O)CC2)c2ncnc(N)c12
[1]
  Activity: 17.35%
[2]
  inhibition: Active
[3]
  Activity: Non-Toxic
[4]
  IC50: 33 nM
[5]
  IC50: < 600 nM
[6]
  IC50: 559 nM
[7]
  inhibition: Active
[8]
  IC50: 10000 nM
[9]
  Tmax: 4 h
[10]
  IC50: 152 nM
[11]
  IC50: 2340 nM
[12]
  Activity: 3.4%
[13]
  IC50: 120 nM
[14]
  IC50: 342 nM
[15]
  inhibition: Active
[16]
  Activity: Non-Toxic
[17]
  Activity: Dose-dependent effect
[18]
  remaining at 1 h, 1 µM: > 90%
[19]
  Activity: 78.36%
[20]
  inhibition: Active
[21]
  Activity: Non-Toxic
[22]
  AUC(0-inf): 2950 ng·h/mL
[23]
  Activity: 2.42%
